Data set [1] deals with Rattus norvegicus. The data set can be described thus: Antiarthritic activity in Lewis rat model of Freund's incomplete adjuvant-induced arthritis assessed as inhibition of cartilage damage at 0.3 to 3 mg/kg, po bid administered for 7 days at 12 hrs interval starting from day 10 to day 16 post-immunization by microscopic analysis relative to control. It is filed as functional. Set-up: scale not given: the % may be the effect or the level left. Particulars: dose 0.3-3 mg/kg, time 7 day; call rule not given here. The gist of the method: (§1)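 Female Lewis rats with established collagen-induced arthritis dosed orally twice daily for 7 days at 0.3, 1 and 3 mg/kg, starting day 10 after second collagen immunization. Joint histopathology scored for pannus formation, cartilage damage, bone resorption and periosteal bone formation; ED50 derived. n = 8/treatment group, n = 4 normal controls.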

Data set [2] in a line: In vivo inhibition of PI3Kdelta in Lewis rat model of Freund's incomplete adjuvant-induced arthritis at 3 mg/kg, po bid administered for 7 days at 12 hrs interval starting from day 10 to day 16 post-immunization relative to control. It is filed as functional. Particulars: 168 h, time 7 day. The gist of the method: (§2)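 CIA Lewis rats dosed orally twice daily for 7 days at 0.3, 1 or 3 mg/kg; blood/plasma drug levels taken on day 7, 12 h after final dose, and related to PI3Kδ inhibition at trough.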

Data set [3] is described as follows: Terminal half life in cynomolgus monkey at 1 mg/kg, iv measured over 24 hrs by LC/MS/MS analysis. It is filed as ADME, organism-based, Macaca fascicularis. As to conditions: in vivo, read-out: beta t1/2 (converted). In outline:
(§3)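 Single intravenous dose of 1 mg/kg. Vehicles: rats and dogs 5% ethanol/55% PEG 400/40% water; cynomolgus monkeys 5% ethanol/22% PEG 400/73% water; rhesus monkeys 5% ethanol/25% PEG 400/70% water. Plasma concentration–time data gave Vss and iv half-life. Reported as mean ± SD, n = 3.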

The nature of data set [4]: Oral bioavailability in Sprague-Dawley rat at 5 mg/kg measured over 24 hrs by LC/MS/MS analysis. It is filed as ADME, organism-based. Particulars: in vivo. The gist of the method: (§4)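 Intravenous 1 mg/kg and oral 5 mg/kg doses. Vehicle: 5% ethanol/55% PEG 400/40% water for rats and dogs; 5% ethanol/22% PEG 400/73% water for cynomolgus; 5% ethanol/25% PEG 400/70% water for rhesus. Half-life and MRT from iv; mean ± SD, n = 3 per route.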

Data set [5] can be described thus: Chemical stability of the compound at pH 2 phosphate buffer assessed as time required for 90% hydrolytic degradation at 100 ug/ml and 40 degreeC by UPLC-UV analysis. As to conditions: in the assay text read “10% hydrolytic degradation” for “90% hydrolytic degradation”, dose 100 µg/ml. It is filed as physicochemical. In outline: (§5)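 Compound diluted from acetonitrile or DMSO stock to 100 μg/mL final in 50 mM phosphate buffer, pH 2 (or pH 7), ionic strength 0.15 M NaCl, 40 °C in autosampler. Timed injections analysed by reverse-phase UPLC-UV (220 nm); pseudo-first-order kobs from ln c vs time; t50 and t90 calculated.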

The target in data set [6] is Phosphatidylinositol 4,5-bisphosphate 3-kinase catalytic subunit gamma isoform (Homo sapiens, UniProt P48736). Kind of data set: Inhibition of human full length PI3K p110gamma using […] as substrate measured after 30 mins by TR-FRET assay. In general terms: TR-FRET usually uses a lanthanide donor and a delayed reading to cut background.
Sequence of Phosphatidylinositol 4,5-bisphosphate 3-kinase catalytic subunit gamma isoform (P48736 whole entry, canonical isoform): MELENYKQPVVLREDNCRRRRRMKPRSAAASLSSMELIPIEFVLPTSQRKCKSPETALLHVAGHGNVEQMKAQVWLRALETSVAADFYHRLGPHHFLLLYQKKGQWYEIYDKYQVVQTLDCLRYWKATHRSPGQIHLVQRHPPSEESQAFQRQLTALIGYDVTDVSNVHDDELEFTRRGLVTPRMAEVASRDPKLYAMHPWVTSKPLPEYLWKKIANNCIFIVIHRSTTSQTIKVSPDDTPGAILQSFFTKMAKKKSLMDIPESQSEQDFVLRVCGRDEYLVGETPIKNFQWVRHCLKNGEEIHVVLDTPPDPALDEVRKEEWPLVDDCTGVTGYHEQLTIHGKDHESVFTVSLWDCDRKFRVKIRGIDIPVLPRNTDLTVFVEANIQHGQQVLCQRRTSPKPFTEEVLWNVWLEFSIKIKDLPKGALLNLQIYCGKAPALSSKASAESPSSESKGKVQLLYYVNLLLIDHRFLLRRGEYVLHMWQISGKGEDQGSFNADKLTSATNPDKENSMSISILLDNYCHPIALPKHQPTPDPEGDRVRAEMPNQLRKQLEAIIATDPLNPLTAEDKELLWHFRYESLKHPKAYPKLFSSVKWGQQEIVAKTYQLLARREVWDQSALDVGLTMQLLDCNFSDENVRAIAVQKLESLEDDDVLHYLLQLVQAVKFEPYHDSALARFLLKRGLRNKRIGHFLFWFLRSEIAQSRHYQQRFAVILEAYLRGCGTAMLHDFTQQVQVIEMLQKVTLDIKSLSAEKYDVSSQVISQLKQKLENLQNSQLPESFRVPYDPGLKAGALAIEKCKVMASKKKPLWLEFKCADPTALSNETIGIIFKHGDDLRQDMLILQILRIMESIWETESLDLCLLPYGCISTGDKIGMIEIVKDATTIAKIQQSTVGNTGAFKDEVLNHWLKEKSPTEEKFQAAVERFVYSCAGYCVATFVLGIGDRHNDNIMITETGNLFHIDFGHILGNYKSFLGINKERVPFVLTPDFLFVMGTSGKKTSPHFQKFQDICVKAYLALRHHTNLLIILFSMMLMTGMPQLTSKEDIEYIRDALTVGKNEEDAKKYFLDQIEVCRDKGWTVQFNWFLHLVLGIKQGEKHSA

Data set [7] deals with Rattus norvegicus. Kind of data set: Antiarthritic activity in Lewis rat model of Freund's incomplete adjuvant-induced arthritis assessed as inhibition of […] bone formation at 0.3 to 3 mg/kg, po bid administered for 7 days at 12 hrs interval starting from day 10 to day 16 post-immunization by microscopic analysis relative to control. It is filed as functional. As to conditions: dose 0.3-3 mg/kg, time 7 day. Set-up: scale not given: the % may be the effect or the level left. The gist of the method: as §1

Data set [8] can be described thus: Chemical stability of the compound at pH 2 phosphate buffer assessed as time required for 50% hydrolytic degradation at 100 ug/ml and 40 degreeC by UPLC-UV analysis. It is filed as physicochemical. As to conditions: dose 100 µg/ml, read-out: Time (converted). The gist of the method:
as §5

Data set [9] is described as follows: Oral bioavailability in rat at 5 mg/kg. It is filed as ADME, organism-based. Particulars: in vivo.
Data set [10] concerns the target Voltage-gated inwardly rectifying potassium channel KCNH2 (Homo sapiens, UniProt Q12809). Kind of data set: Inhibition of human ERG at 25 uM.
Data set [11] in a line: In vivo inhibition of PI3Kdelta in Lewis rat model of Freund's incomplete adjuvant-induced arthritis at 0.3 mg/kg, po bid administered for 7 days at 12 hrs interval starting from day 10 to day 16 post-immunization relative to control. It is filed as functional. As to conditions: 168 h, time 7 day. The gist of the method:
as §2

Data set [12] is described as follows: MRT in Beagle dog at 1 mg/kg, iv measured over 24 hrs by LC/MS/MS analysis. It is filed as ADME, organism-based, Canis lupus familiaris. Particulars: in vivo. In outline: as §4
Data set [13] can be described thus: Volume of distribution at steady state in rhesus monkey at 1 mg/kg, iv measured over 24 hrs by LC/MS/MS analysis. As to conditions: in vivo, read-out: Vdss. It is filed as ADME, organism-based, Macaca mulatta. The gist of the method:
as §3

Data set [14] deals with T1, Phosphatidylinositol 4,5-bisphosphate 3-kinase catalytic subunit delta isoform (Homo sapiens, UniProt O00329).
T1 sequence (O00329 whole entry): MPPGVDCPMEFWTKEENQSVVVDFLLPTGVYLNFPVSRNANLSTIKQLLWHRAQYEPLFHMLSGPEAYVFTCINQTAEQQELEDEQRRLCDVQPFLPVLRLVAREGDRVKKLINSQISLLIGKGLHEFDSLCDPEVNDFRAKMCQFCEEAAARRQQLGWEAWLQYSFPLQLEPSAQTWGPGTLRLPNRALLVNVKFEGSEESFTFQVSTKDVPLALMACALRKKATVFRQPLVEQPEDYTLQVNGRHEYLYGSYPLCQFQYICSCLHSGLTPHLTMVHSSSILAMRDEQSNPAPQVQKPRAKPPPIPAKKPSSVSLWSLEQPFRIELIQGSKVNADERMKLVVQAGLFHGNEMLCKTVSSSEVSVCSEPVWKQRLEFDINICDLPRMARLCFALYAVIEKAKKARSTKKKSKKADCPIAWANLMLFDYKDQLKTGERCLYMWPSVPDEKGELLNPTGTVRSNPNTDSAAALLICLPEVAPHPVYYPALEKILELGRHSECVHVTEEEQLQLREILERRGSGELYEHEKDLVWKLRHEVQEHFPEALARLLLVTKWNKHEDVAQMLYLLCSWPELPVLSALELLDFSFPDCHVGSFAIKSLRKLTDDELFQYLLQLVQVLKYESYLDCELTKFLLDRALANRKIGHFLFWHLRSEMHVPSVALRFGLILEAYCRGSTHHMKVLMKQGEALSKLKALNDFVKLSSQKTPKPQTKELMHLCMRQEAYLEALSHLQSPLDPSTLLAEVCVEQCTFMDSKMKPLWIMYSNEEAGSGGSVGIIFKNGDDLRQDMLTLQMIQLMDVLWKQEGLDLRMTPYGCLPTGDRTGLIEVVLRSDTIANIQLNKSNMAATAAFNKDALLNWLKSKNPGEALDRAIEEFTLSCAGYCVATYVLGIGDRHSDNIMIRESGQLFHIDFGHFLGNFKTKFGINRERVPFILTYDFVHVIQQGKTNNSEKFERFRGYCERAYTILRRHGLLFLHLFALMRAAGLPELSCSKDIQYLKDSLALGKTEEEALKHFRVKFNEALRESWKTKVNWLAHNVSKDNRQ
The data set can be described thus: Inhibition of PI3K p110delta in human basophil assessed as reduction in anti-FCepsilonR1 mAb-induced basophil activation preincubated for 60 mins followed by anti-FCepsilonR1 mAb stimulation and measured after 25 mins in presence of 25% serum by flow cytometry analysis. It is filed as tissue-based.

Data set [15] is described as follows: Clearance in rat at 1 mg/kg, iv. It is filed as ADME, organism-based. As to conditions: in vivo.
The nature of data set [16]: Volume of distribution at steady state in cynomolgus monkey at 1 mg/kg, iv measured over 24 hrs by LC/MS/MS analysis. It is filed as ADME, organism-based, Macaca fascicularis. Particulars: in vivo, read-out: Vdss. In outline:
as §3

A word on the inhibition in vivo: it is the percentage by which the read-out fell short of the control. By bioavailability is commonly meant the share of a dose that reaches the circulation, judged against a reference dose that is usually intravenous. As usually defined, the IC50 is the concentration that inhibits the measured activity by half. What is called MRT is the average time that molecules of a dose stay in the body. What is called EC50 is the midpoint of the concentration-response curve. Broadly, the clearance is a measure of how efficiently the substance is removed, as volume per time.

Sequence of Voltage-gated inwardly rectifying potassium channel KCNH2 (Q12809 whole entry): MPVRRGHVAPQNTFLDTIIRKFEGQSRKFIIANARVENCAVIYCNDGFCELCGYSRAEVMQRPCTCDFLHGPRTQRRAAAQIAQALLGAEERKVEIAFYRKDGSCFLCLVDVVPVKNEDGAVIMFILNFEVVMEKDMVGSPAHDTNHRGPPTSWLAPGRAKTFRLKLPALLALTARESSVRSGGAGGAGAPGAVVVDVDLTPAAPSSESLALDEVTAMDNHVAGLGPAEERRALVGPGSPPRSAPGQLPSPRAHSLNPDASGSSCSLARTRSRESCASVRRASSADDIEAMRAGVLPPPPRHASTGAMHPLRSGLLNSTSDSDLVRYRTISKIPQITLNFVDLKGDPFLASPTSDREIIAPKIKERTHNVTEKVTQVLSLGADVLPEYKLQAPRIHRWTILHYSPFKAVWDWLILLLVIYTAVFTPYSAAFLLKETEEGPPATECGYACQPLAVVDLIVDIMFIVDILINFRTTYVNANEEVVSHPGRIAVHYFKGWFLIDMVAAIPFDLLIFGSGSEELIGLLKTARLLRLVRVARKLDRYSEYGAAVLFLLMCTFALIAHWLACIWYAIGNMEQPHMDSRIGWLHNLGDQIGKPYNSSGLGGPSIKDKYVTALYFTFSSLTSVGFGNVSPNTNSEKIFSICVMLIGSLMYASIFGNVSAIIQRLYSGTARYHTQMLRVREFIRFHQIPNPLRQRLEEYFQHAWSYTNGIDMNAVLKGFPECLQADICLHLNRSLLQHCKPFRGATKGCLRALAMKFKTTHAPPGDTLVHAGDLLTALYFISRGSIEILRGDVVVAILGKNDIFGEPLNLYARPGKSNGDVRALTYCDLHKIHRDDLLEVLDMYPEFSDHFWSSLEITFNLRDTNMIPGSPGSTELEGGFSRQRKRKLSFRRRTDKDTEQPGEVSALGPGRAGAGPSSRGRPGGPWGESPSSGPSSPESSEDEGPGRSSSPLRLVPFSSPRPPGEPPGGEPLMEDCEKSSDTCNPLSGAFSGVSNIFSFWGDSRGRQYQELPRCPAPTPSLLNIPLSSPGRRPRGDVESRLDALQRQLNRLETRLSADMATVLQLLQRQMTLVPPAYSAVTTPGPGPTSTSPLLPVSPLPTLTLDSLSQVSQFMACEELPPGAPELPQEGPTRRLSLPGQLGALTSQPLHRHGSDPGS

`N#Cc1c(N)nc(N)nc1N[C@H](c1nc2c(F)ccc(Cl)c2c(=O)n1-c1cccnc1)C1CC1` [GS-9901]: the Activity with Rattus norvegicus [1] is 50%; in the data set with Rattus norvegicus [7] it was 48%. In [2], the inhibition in vivo at 3 mg/kg is above 90%. In addition, the half-life in data set [3] was 2.89 h. The bioavailability in [4] and in [9] was 57% each time. Moreover, the Time in data set [5] worked out at 3.1 h. In data set [6], this compound returned a half-maximal inhibitory concentration (IC50) of 190 nM. The half-life at 100 ug/ml in [8] was 20 h. Also, the “inhibition (INH)” value in data set [10] was “Not Active”. Further, the inhibition in vivo at 0.3 mg/kg in [11] came to 60%. The compound also registered a mean residence time (MRT) in data set [12] of 2.01 h. Besides, the Vd in data set [13] was found to be 1.34 L/kg; in data set [16], 1.21 L/kg. In addition, in [14], the 50% effective concentration (EC50) worked out at 1.3 nM. Further, the clearance in [15] was 7.17 mL/min/kg.
